# Test system: U2OS
# Test: Multiplex assay against U2OS
# Type: toxicity, cell-based
# Details: human
# In short: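 Cells stained live at seeding with Hoechst33342, BioTracker Green Microtubule Cytoskeleton Dye, MitoTracker Red and Annexin V Alexa Fluor 680 were imaged on a CQ1 microscope at 37°C and 5% CO2 after compound addition. Their classification by CellPathfinder machine-learning gating ran from Hoechst high-intensity objects versus normal cells, to healthy, pyknosed or fragmented nuclei among normal cells, to mitotic or apoptotic among pyknosed cells. Tubulin, mitochondrial-mass and membrane-permeability phenotypes are per cents of healthy-nucleus cells.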
# [1] = 12 h, 1 µM, compound concentration 1 uM, replicate 1
# [2] = 12 h, 1 µM, compound concentration 1 uM, replicate 2
# [3] = 12 h, 10 µM, compound concentration 10 uM, replicate 1
# [4] = 12 h, 10 µM, compound concentration 10 uM, replicate 2
# [5] = 24 h, 1 µM, compound concentration 1 uM, replicate 1
# [6] = 24 h, 1 µM, compound concentration 1 uM, replicate 2
# [7] = 24 h, 10 µM, compound concentration 10 uM, replicate 1
# [8] = 24 h, 10 µM, compound concentration 10 uM, replicate 2
# [9] = 48 h, 1 µM, compound concentration 1 uM, replicate 1
# [10] = 48 h, 1 µM, compound concentration 1 uM, replicate 2
# [11] = 48 h, 10 µM, compound concentration 10 uM, replicate 1
# [12] = 48 h, 10 µM, compound concentration 10 uM, replicate 2
smiles,measurement,setting,value
CC(C)(C)c1ccc(CSc2cnn(C(C)(C)C)c(=O)c2Cl)cc1 [PYRIDABEN],Population Apoptotic (%),[1],79%
same,Population Fragmented Nuclei (%),[1],28%
same,Population Healthy Nuclei (%),[1],61%
same,Population Hoechst High Intensity Objects (%),[1],3%
same,Population Membrane Permeable-Phenotype (%),[1],3%
same,Population Mitochondria Different-Phenotype (%),[1],1%
same,Population Mitotic Cells (%),[1],20%
same,Population Normal (%),[1],97%
same,Population Pyknosed Nuclei (%),[1],9%
same,Population Tubulin-Different-Phenotype (%),[1],2%
same,Total Cell Count,[1],267
same,Population Apoptotic (%),[2],63%
same,Population Fragmented Nuclei (%),[2],11%
same,Population Healthy Nuclei (%),[2],81%
same,Population Hoechst High Intensity Objects (%),[2],0%
same,Population Membrane Permeable-Phenotype (%),[2],4%
same,Population Mitotic Cells (%),[2],36%
same,Population Normal (%),[2],99%
same,Population Pyknosed Nuclei (%),[2],7%
same,Population Tubulin-Different-Phenotype (%),[2],3%
same,Total Cell Count,[2],152
same,Population Apoptotic (%),[3],83%
same,Population Fragmented Nuclei (%),[3],28%
same,Population Healthy Nuclei (%),[3],57%
same,Population Hoechst High Intensity Objects (%),[3],1%
same,Population Membrane Permeable-Phenotype (%),[3],5%
same,Population Mitochondria Different-Phenotype (%),[3],5%
same,Population Mitotic Cells (%),[3],16%
same,Population Normal (%),[3],98%
same,Population Pyknosed Nuclei (%),[3],14%
same,Population Tubulin-Different-Phenotype (%),[3],3%
same,Total Cell Count,[3],209
same,Population Apoptotic (%),[4],87%
same,Population Fragmented Nuclei (%),[4],15%
same,Population Healthy Nuclei (%),[4],73%
same,Population Hoechst High Intensity Objects (%),[4],0%
same,Population Mitochondria Different-Phenotype (%),[4],2%
same,Population Mitotic Cells (%),[4],12%
same,Population Normal (%),[4],100%
same,Population Pyknosed Nuclei (%),[4],11%
same,Population Tubulin-Different-Phenotype (%),[4],2%
same,Total Cell Count,[4],141
same,Population Apoptotic (%),[5],83%
same,Population Fragmented Nuclei (%),[5],28%
same,Population Healthy Nuclei (%),[5],58%
same,Population Hoechst High Intensity Objects (%),[5],1%
same,Population Membrane Permeable-Phenotype (%),[5],4%
same,Population Mitochondria Different-Phenotype (%),[5],1%
same,Population Mitotic Cells (%),[5],16%
same,Population Normal (%),[5],98%
same,Population Pyknosed Nuclei (%),[5],13%
same,Population Tubulin-Different-Phenotype (%),[5],1%
same,Total Cell Count,[5],286
same,Population Apoptotic (%),[6],100%
same,Population Fragmented Nuclei (%),[6],19%
same,Population Healthy Nuclei (%),[6],75%
same,Population Hoechst High Intensity Objects (%),[6],2%
same,Population Membrane Permeable-Phenotype (%),[6],3%
same,Population Mitotic Cells (%),[6],0%
same,Population Normal (%),[6],97%
same,Population Pyknosed Nuclei (%),[6],5%
same,Total Cell Count,[6],186
same,Population Apoptotic (%),[7],80%
same,Population Fragmented Nuclei (%),[7],22%
same,Population Healthy Nuclei (%),[7],61%
same,Population Hoechst High Intensity Objects (%),[7],2%
same,Population Membrane Permeable-Phenotype (%),[7],8%
same,Population Mitochondria Different-Phenotype (%),[7],3%
same,Population Mitotic Cells (%),[7],19%
same,Population Normal (%),[7],97%
same,Population Pyknosed Nuclei (%),[7],15%
same,Population Tubulin-Different-Phenotype (%),[7],6%
same,Total Cell Count,[7],234
same,Population Fragmented Nuclei (%),[8],19%
same,Population Healthy Nuclei (%),[8],68%
same,Population Hoechst High Intensity Objects (%),[8],1%
same,Population Membrane Permeable-Phenotype (%),[8],6%
same,Population Mitochondria Different-Phenotype (%),[8],1%
same,Population Mitotic Cells (%),[8],20%
same,Population Normal (%),[8],98%
same,Population Pyknosed Nuclei (%),[8],12%
same,Population Tubulin-Different-Phenotype (%),[8],2%
same,Total Cell Count,[8],167
same,Population Apoptotic (%),[9],76%
same,Population Fragmented Nuclei (%),[9],26%
same,Population Healthy Nuclei (%),[9],63%
same,Population Hoechst High Intensity Objects (%),[9],3%
same,Population Membrane Permeable-Phenotype (%),[9],6%
same,Population Mitochondria Different-Phenotype (%),[9],3%
same,Population Mitotic Cells (%),[9],23%
same,Population Normal (%),[9],96%
same,Population Pyknosed Nuclei (%),[9],9%
same,Population Tubulin-Different-Phenotype (%),[9],3%
same,Total Cell Count,[9],361
same,Population Apoptotic (%),[10],84%
same,Population Fragmented Nuclei (%),[10],19%
same,Population Healthy Nuclei (%),[10],70%
same,Population Hoechst High Intensity Objects (%),[10],6%
same,Population Membrane Permeable-Phenotype (%),[10],5%
same,Population Mitotic Cells (%),[10],15%
same,Population Normal (%),[10],93%
same,Population Tubulin-Different-Phenotype (%),[10],2%
same,Total Cell Count,[10],212
same,Population Apoptotic (%),[11],90%
same,Population Fragmented Nuclei (%),[11],20%
same,Population Healthy Nuclei (%),[11],64%
same,Population Hoechst High Intensity Objects (%),[11],4%
same,Population Membrane Permeable-Phenotype (%),[11],9%
same,Population Mitochondria Different-Phenotype (%),[11],4%
same,Population Mitotic Cells (%),[11],10%
same,Population Normal (%),[11],95%
same,Population Pyknosed Nuclei (%),[11],14%
same,Population Tubulin-Different-Phenotype (%),[11],6%
same,Total Cell Count,[11],280
same,Population Apoptotic (%),[12],95%
same,Population Fragmented Nuclei (%),[12],16%
same,Population Healthy Nuclei (%),[12],70%
same,Population Hoechst High Intensity Objects (%),[12],3%
same,Population Membrane Permeable-Phenotype (%),[12],5%
same,Population Mitochondria Different-Phenotype (%),[12],6%
same,Population Mitotic Cells (%),[12],4%
same,Population Normal (%),[12],96%
same,Population Pyknosed Nuclei (%),[12],13%
same,Population Tubulin-Different-Phenotype (%),[12],4%
same,Total Cell Count,[12],191
Cc1c(Cc2ccc3ccccc3n2)c2cc(F)ccc2n1CC(=O)O [TIMAPIPRANT],Population Apoptotic (%),[1],84%
same,Population Fragmented Nuclei (%),[1],21%
same,Population Healthy Nuclei (%),[1],69%
same,Population Hoechst High Intensity Objects (%),[1],2%
same,Population Membrane Permeable-Phenotype (%),[1],3%
same,Population Mitochondria Different-Phenotype (%),[1],1%
same,Population Mitotic Cells (%),[1],16%
same,Population Normal (%),[1],97%
same,Population Pyknosed Nuclei (%),[1],8%
same,Population Tubulin-Different-Phenotype (%),[1],1%
same,Total Cell Count,[1],298
same,Population Apoptotic (%),[2],83%
same,Population Fragmented Nuclei (%),[2],22%
same,Population Healthy Nuclei (%),[2],70%
same,Population Hoechst High Intensity Objects (%),[2],1%
same,Population Membrane Permeable-Phenotype (%),[2],4%
same,Population Mitochondria Different-Phenotype (%),[2],4%
same,Population Normal (%),[2],98%
same,Population Pyknosed Nuclei (%),[2],6%
same,Population Tubulin-Different-Phenotype (%),[2],3%
same,Total Cell Count,[2],94
same,Population Apoptotic (%),[3],75%
same,Population Fragmented Nuclei (%),[3],30%
same,Population Healthy Nuclei (%),[3],62%
same,Population Hoechst High Intensity Objects (%),[3],2%
same,Population Membrane Permeable-Phenotype (%),[3],4%
same,Population Mitochondria Different-Phenotype (%),[3],1%
same,Population Mitotic Cells (%),[3],25%
same,Population Normal (%),[3],97%
same,Population Pyknosed Nuclei (%),[3],6%
same,Population Tubulin-Different-Phenotype (%),[3],2%
same,Total Cell Count,[3],244
same,Population Apoptotic (%),[4],68%
same,Population Fragmented Nuclei (%),[4],12%
same,Population Healthy Nuclei (%),[4],75%
same,Population Hoechst High Intensity Objects (%),[4],0%
same,Population Membrane Permeable-Phenotype (%),[4],6%
same,Population Mitochondria Different-Phenotype (%),[4],3%
same,Population Mitotic Cells (%),[4],31%
same,Population Normal (%),[4],99%
same,Population Pyknosed Nuclei (%),[4],12%
same,Population Tubulin-Different-Phenotype (%),[4],3%
same,Total Cell Count,[4],132
same,Population Apoptotic (%),[5],96%
same,Population Fragmented Nuclei (%),[5],18%
same,Population Healthy Nuclei (%),[5],73%
same,Population Hoechst High Intensity Objects (%),[5],1%
same,Population Membrane Permeable-Phenotype (%),[5],6%
same,Population Mitochondria Different-Phenotype (%),[5],3%
same,Population Mitotic Cells (%),[5],3%
same,Population Normal (%),[5],98%
same,Population Pyknosed Nuclei (%),[5],7%
same,Population Tubulin-Different-Phenotype (%),[5],4%
same,Total Cell Count,[5],371
same,Population Apoptotic (%),[6],100%
same,Population Fragmented Nuclei (%),[6],19%
same,Population Membrane Permeable-Phenotype (%),[6],7%
same,Population Mitochondria Different-Phenotype (%),[6],2%
same,Population Mitotic Cells (%),[6],0%
same,Population Tubulin-Different-Phenotype (%),[6],3%
same,Total Cell Count,[6],117
same,Population Apoptotic (%),[7],94%
same,Population Fragmented Nuclei (%),[7],26%
same,Population Healthy Nuclei (%),[7],66%
same,Population Hoechst High Intensity Objects (%),[7],1%
same,Population Membrane Permeable-Phenotype (%),[7],6%
same,Population Mitochondria Different-Phenotype (%),[7],2%
same,Population Mitotic Cells (%),[7],5%
same,Population Normal (%),[7],98%
same,Population Pyknosed Nuclei (%),[7],6%
same,Population Tubulin-Different-Phenotype (%),[7],3%
same,Total Cell Count,[7],278
same,Population Apoptotic (%),[8],72%
same,Population Fragmented Nuclei (%),[8],18%
same,Population Healthy Nuclei (%),[8],74%
same,Population Hoechst High Intensity Objects (%),[8],0%
same,Population Membrane Permeable-Phenotype (%),[8],8%
same,Population Mitotic Cells (%),[8],27%
same,Population Normal (%),[8],100%
same,Population Pyknosed Nuclei (%),[8],7%
same,Total Cell Count,[8],152
same,Population Apoptotic (%),[9],88%
same,Population Fragmented Nuclei (%),[9],16%
same,Population Healthy Nuclei (%),[9],77%
same,Population Hoechst High Intensity Objects (%),[9],1%
same,Population Membrane Permeable-Phenotype (%),[9],4%
same,Population Mitochondria Different-Phenotype (%),[9],3%
same,Population Mitotic Cells (%),[9],11%
same,Population Normal (%),[9],98%
same,Population Pyknosed Nuclei (%),[9],6%
same,Population Tubulin-Different-Phenotype (%),[9],3%
same,Total Cell Count,[9],536
same,Population Apoptotic (%),[10],90%
same,Population Fragmented Nuclei (%),[10],22%
same,Population Healthy Nuclei (%),[10],71%
same,Population Hoechst High Intensity Objects (%),[10],2%
same,Population Membrane Permeable-Phenotype (%),[10],12%
same,Population Mitochondria Different-Phenotype (%),[10],5%
same,Population Mitotic Cells (%),[10],10%
same,Population Normal (%),[10],97%
same,Population Tubulin-Different-Phenotype (%),[10],6%
same,Total Cell Count,[10],168
same,Population Apoptotic (%),[11],100%
same,Population Fragmented Nuclei (%),[11],19%
same,Population Healthy Nuclei (%),[11],74%
same,Population Hoechst High Intensity Objects (%),[11],0%
same,Population Membrane Permeable-Phenotype (%),[11],3%
same,Population Mitochondria Different-Phenotype (%),[11],1%
same,Population Mitotic Cells (%),[11],0%
same,Population Normal (%),[11],99%
same,Population Pyknosed Nuclei (%),[11],6%
same,Population Tubulin-Different-Phenotype (%),[11],1%
same,Total Cell Count,[11],392
same,Population Apoptotic (%),[12],92%
same,Population Fragmented Nuclei (%),[12],13%
same,Population Healthy Nuclei (%),[12],80%
same,Population Hoechst High Intensity Objects (%),[12],2%
same,Population Membrane Permeable-Phenotype (%),[12],5%
same,Population Mitochondria Different-Phenotype (%),[12],3%
same,Population Mitotic Cells (%),[12],7%
same,Population Normal (%),[12],97%
same,Population Tubulin-Different-Phenotype (%),[12],3%
same,Total Cell Count,[12],204

# Source: ChEMBL document CHEMBL5058577, “EUbOPEN Chemogenomics Library 2 (Multiplex)” (2022)
